Measured values taken from paper PMC3574193 (Journal of medicinal chemistry, 2013).
“Also recorded” adds a separate entry of the source. Blank lines part the entries; values can stand above or below the compound they belong to.

Legend:
[1] = Preliminary half-life studies in rats; format: in vivo; settings: data not shown
[2] = cited from earlier work
[3] = biological target: T1, extracellular TG2 in T84 enterocytic cells (Homo sapiens, UniProt P21980); assay: Trx-mediated TG2 activation in T84 enterocytic cells; format: cell-based; settings: 25 µM ERW1041E
T1 sequence (P21980 1-687): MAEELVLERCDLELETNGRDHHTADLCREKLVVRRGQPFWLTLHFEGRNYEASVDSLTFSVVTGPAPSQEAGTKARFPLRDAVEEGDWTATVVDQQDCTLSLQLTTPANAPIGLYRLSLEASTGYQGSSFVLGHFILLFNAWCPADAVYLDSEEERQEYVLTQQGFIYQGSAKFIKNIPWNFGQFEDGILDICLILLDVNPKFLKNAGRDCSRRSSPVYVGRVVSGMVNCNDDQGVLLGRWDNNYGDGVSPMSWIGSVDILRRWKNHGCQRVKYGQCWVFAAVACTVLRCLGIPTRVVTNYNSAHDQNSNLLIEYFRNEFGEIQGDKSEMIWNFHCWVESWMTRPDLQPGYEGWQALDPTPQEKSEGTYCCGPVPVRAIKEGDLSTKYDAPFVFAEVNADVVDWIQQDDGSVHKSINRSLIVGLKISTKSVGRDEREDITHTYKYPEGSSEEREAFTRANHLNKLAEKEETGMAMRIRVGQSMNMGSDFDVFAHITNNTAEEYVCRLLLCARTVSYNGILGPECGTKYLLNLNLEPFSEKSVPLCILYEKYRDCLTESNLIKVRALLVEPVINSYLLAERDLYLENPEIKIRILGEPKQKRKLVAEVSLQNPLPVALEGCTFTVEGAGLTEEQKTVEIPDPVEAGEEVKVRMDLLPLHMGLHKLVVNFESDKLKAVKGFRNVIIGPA

human Trx W31A mutant = biological target: T2, human Trx W31A mutant (Homo sapiens, UniProt P10599, W31A); assay: In vitro thioredoxin activity assay with W31A mutant; format: biochemical; settings: W31A mutant of human Trx
T2 sequence (P10599 1-105 W31A): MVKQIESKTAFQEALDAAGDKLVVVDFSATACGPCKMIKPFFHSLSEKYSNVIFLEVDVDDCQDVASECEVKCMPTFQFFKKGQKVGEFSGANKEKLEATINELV
Summary of the method: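 Pre-reduced enzyme was desalted by spin column, quantified by A280 and used within 2 h. It was reacted with test compound, 10 µM each, in 0.1 M phosphate-citrate pH 6.0 at room temperature. Aromatic product accumulation was fitted exponentially for kinh/Ki.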

half-life in rats [1]: short half-life
SMILES: CCC(C)SSc1ncc[nH]1 (stereo not shown) [Compound 1, 2-(sec-butyldisulfanyl)-1H-imidazole]
half-life in humans [2]: extremely short half-life

SMILES: O=C(NC[C@@H]1CC(Br)=NO1)[C@@H]1CCCN1C(=O)OCc1cnc2ccccc2c1 [ERW1041E, (S)-quinolin-3-ylmethyl 2-((((S)-3-bromo-4,5-dihydroisoxazol-5-yl)methyl)carbamoyl)pyrrolidine-1-carboxylate]
effect on Trx mediated 5BP incorporation [3]: fully suppressed; also recorded: completely blocked

kinh/Ki with W31A Trx (human Trx W31A mutant): 23700 M⁻¹ s⁻¹
SMILES: CCC(C)SSc1nc2ccccc2[nH]1 (stereo not shown) [Compound 14, 2-(sec-butyldisulfanyl)-1H-benzo[d]imidazole]
